Columns and labels:
Homo sapiens [1] = assay: Central compartment volume of distribution in Papua new Guinean women in second or third trimester of pregnancy using pharmacokinetic base model at 450 mg/day, po administered as three divided doses in presence of sulfadoxine-pyrimethamine by HPLC method; assay type: ADME, organism-based; conditions: in vivo
Summary of the method: (§1)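 Papua New Guinean women in the second or third trimester of pregnancy (n=30) and age-matched nonpregnant women (n=30) took CQ 450 mg (8.5 mg/kg/day) as whole tablets with water once daily for 3 days, plus single-dose sulfadoxine-pyrimethamine, without fasting. Plasma was sampled from baseline to 72 h and on days 7–42. CQ and DECQ were measured by HPLC (UV 340 nm) and analysed by population PK modelling, with weight-allometric scaling expressed relative to F.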

[2] = Cmax in Papua new Guinean pregnant women at 450 mg/day, po administered as three divided doses by HPLC method; assay type: ADME, organism-based; parameters: dose 450 mg/day, route oral; conditions: female, human, in vivo
Summary of the method: (§2)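 Simulated values, not observed data. Final population PK model parameters were applied in NONMEM to hypothetical pregnant and nonpregnant women (n=1,000 each) generated with mvtnorm, with covariates such as weight drawn from the original subjects. Cmax, Tmax and AUC0-∞ of CQ and DECQ were derived for a range of plausible CQ regimens.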

[3] = AUC (0 to infinity) in Papua new Guinean pregnant women at 450 mg/day, po administered as three divided doses by HPLC method; assay type: ADME, organism-based; parameters: dose 450 mg/day, time infinity, route oral; conditions: female, human, plasma; summary of the method: as §1
Homo sapiens [4] = assay: AUC (0 to infinity) in Papua new Guinean pregnant women assessed as monodesethychloroquine at 750 mg/day, po administered as three divided doses by HPLC method; assay type: ADME, organism-based, Plasma; parameters: dose 750 mg/day, time infinity, route oral; conditions: in vivo; summary of the method: as §2
[5] = Apparent oral clearance in Papua new Guinean women in second or third trimester of pregnancy using pharmacokinetic final covariate model at 450 mg/day, po administered as three divided doses in presence of sulfadoxine-pyrimethamine by HPLC method; assay type: ADME, organism-based; conditions: female, human, in vivo; summary of the method: as §1
Homo sapiens [6] = assay: (§3) Central compartment volume of distribution in Papua new Guinean women in second or third trimester of pregnancy using pharmacokinetic final covariate model assessed as monodesethychloroquine at 450 mg/day, po administered as three divided doses in presence of sulfadoxine-pyrimethamine by HPLC method; assay type: ADME, organism-based; conditions: in vivo; summary of the method: as §1
Homo sapiens [7] = assay: Peripheral compartment volume of distribution in Papua new Guinean women in second or third trimester of pregnancy using pharmacokinetic base model assessed as monodesethychloroquine at 450 mg/day, po administered as three divided doses in presence of sulfadoxine-pyrimethamine by HPLC method; assay type: ADME, organism-based; conditions: in vivo; summary of the method: as §1
Homo sapiens [8] = assay: Central compartment volume of distribution in Papua new Guinean women in second or third trimester of pregnancy using pharmacokinetic base model assessed as monodesethychloroquine at 450 mg/day, po administered as three divided doses in presence of sulfadoxine-pyrimethamine by HPLC method; assay type: ADME, organism-based; conditions: in vivo; summary of the method: as §1
Homo sapiens [9] = assay: AUC (0 to infinity) in Papua new Guinean pregnant women assessed as monodesethychloroquine at 600 mg/day, po administered as three divided doses by HPLC method; assay type: ADME, organism-based, Plasma; parameters: dose 600 mg/day, time infinity, route oral; conditions: in vivo; summary of the method: as §2
[10] = Cmax in Papua new Guinean pregnant women at 750 mg/day, po administered as three divided doses by HPLC method; assay type: ADME, organism-based; parameters: dose 750 mg/day, route oral; conditions: female, human, in vivo; summary of the method: as §2
Homo sapiens [11] = assay: Cmax in Papua new Guinean pregnant women assessed as monodesethychloroquine at 600 mg/day, po administered as three divided doses by HPLC method; assay type: ADME, organism-based; parameters: dose 600 mg/day, route oral; conditions: in vivo; summary of the method: as §2
[12] = Cmax in Papua new Guinean pregnant women at 600 mg/day, po administered as three divided doses by HPLC method; assay type: ADME, organism-based; parameters: dose 600 mg/day, route oral; conditions: female, human, in vivo; summary of the method: as §2
Homo sapiens [13] = assay: Cmax in Papua new Guinean pregnant women assessed as monodesethychloroquine at 750 mg/day, po administered as three divided doses by HPLC method; assay type: ADME, organism-based; parameters: dose 750 mg/day, route oral; conditions: in vivo; summary of the method: as §2
[14] = AUC (0 to infinity) in women at 450 mg/day, po administered as three divided doses by HPLC method; assay type: ADME, organism-based; parameters: dose 450 mg/day, time infinity, route oral; conditions: female, human, plasma; summary of the method: as §1
Homo sapiens [15] = assay: Central compartment volume of distribution in Papua new Guinean women in second or third trimester of pregnancy using pharmacokinetic final covariate model at 450 mg/day, po administered as three divided doses in presence of sulfadoxine-pyrimethamine by HPLC method; assay type: ADME, organism-based; conditions: in vivo; summary of the method: as §1
Homo sapiens [16] = assay: Peripheral compartment volume of distribution in Papua new Guinean women in second or third trimester of pregnancy using pharmacokinetic final covariate model at 450 mg/day, po administered as three divided doses in presence of sulfadoxine-pyrimethamine by HPLC method; assay type: ADME, organism-based; conditions: in vivo; summary of the method: as §1
Homo sapiens [17] = assay: AUC (0 to infinity) in women assessed as monodesethychloroquine at 450 mg/day, po administered as three divided doses by HPLC method; assay type: ADME, organism-based, Plasma; parameters: dose 450 mg/day, route oral, time infinity; conditions: in vivo; summary of the method: as §1
Homo sapiens [18] = assay: Cmax in women assessed as monodesethychloroquine at 450 mg/day, po administered as three divided doses by HPLC method; assay type: ADME, organism-based; parameters: dose 450 mg/day, route oral; conditions: in vivo; summary of the method: as §2
Homo sapiens [19] = assay: Cmax in Papua new Guinean pregnant women assessed as monodesethychloroquine at 450 mg/day, po administered as three divided doses by HPLC method; assay type: ADME, organism-based; parameters: dose 450 mg/day, route oral; conditions: in vivo; summary of the method: as §2
[20] = AUC (0 to infinity) in Papua new Guinean pregnant women at 750 mg/day, po administered as three divided doses by HPLC method; assay type: ADME, organism-based; parameters: dose 750 mg/day, route oral, time infinity; conditions: female, human, plasma; summary of the method: as §2
[21] = Apparent oral clearance in Papua new Guinean women in second or third trimester of pregnancy using pharmacokinetic base model at 450 mg/day, po administered as three divided doses in presence of sulfadoxine-pyrimethamine by HPLC method; assay type: ADME, organism-based; conditions: female, human, in vivo; summary of the method: as §1
Homo sapiens [22] = assay: Peripheral compartment volume of distribution in Papua new Guinean women in second or third trimester of pregnancy using pharmacokinetic base model at 450 mg/day, po administered as three divided doses in presence of sulfadoxine-pyrimethamine by HPLC method; assay type: ADME, organism-based; conditions: in vivo; summary of the method: as §1
Homo sapiens [23] = assay: as §3, with “Peripheral” for “Central”; assay type: ADME, organism-based; conditions: in vivo; summary of the method: as §1
[24] = Cmax in women at 450 mg/day, po administered as three divided doses by HPLC method; assay type: ADME, organism-based; parameters: dose 450 mg/day, route oral; conditions: female, human, in vivo; summary of the method: as §2
[25] = AUC (0 to infinity) in Papua new Guinean pregnant women at 600 mg/day, po administered as three divided doses by HPLC method; assay type: ADME, organism-based; parameters: dose 600 mg/day, time infinity, route oral; conditions: female, human, plasma; summary of the method: as §2
Homo sapiens [26] = assay: AUC (0 to infinity) in Papua new Guinean pregnant women assessed as monodesethychloroquine at 450 mg/day, po administered as three divided doses by HPLC method; assay type: ADME, organism-based, Plasma; parameters: dose 450 mg/day, route oral, time infinity; conditions: in vivo; summary of the method: as §1

CCN(CC)CCCC(C)Nc1ccnc2cc(Cl)ccc12 (stereo unspecified) [CHLOROQUINE]
Vc/F (Homo sapiens [1]): 4160 L | Cmax [2]: 296 ng/mL | AUC(0-inf) [3]: 35700 ng·h/mL | AUC (Homo sapiens [4]): 39.793 µg·h/mL | CL/F [5]: 488 mL/min | Vc/F (Homo sapiens [6]): 40 L | Vp/F (Homo sapiens [7]): 812 L | Vc/F (Homo sapiens [8]): 39.9 L | AUC (Homo sapiens [9]): 31.835 µg·h/mL | Cmax [10]: 494 ng/mL | Cmax (Homo sapiens [11]): 185 µg/L | Cmax [12]: 395 ng/mL | Cmax (Homo sapiens [13]): 232 µg/L | AUC(0-inf) [14]: 50000 ng·h/mL | Vc/F (Homo sapiens [15]): 4220 L | Vp/F (Homo sapiens [16]): 5190 L | AUC (Homo sapiens [17]): 41.255 µg·h/mL | Cmax (Homo sapiens [18]): 186 µg/L | Cmax (Homo sapiens [19]): 139 µg/L | AUC(0-inf) [20]: 59400 ng·h/mL | CL/F [21]: 568 mL/min | Vp/F (Homo sapiens [22]): 5200 L | Vp/F (Homo sapiens [23]): 840 L | Cmax [24]: 376 ng/mL | AUC(0-inf) [25]: 47500 ng·h/mL | AUC (Homo sapiens [26]): 23.876 µg·h/mL

Reference: ChEMBL document CHEMBL1255405 (Antimicrob Agents Chemother, 2010)
